From ChEMBL document CHEMBL1121744, “Synthesis and antihypertensive activity of a series of 8-substituted 1-oxa-3,8-diazaspiro[4.5]decan-2-ones” (J Med Chem, 1981)
Activity calls are given as the source filed them. No cut-off for these calls is given here.

How the values were obtained:
[1] = (§1) Distribution coefficient between 1-Octanol and phosphate buffer at pH7.4; format: physicochemical; conditions: 1-octanol/phosphate buffer, pH 7.4
Rattus norvegicus [2] = experiment: Antihypertensive activity as percentage fall in systolic blood pressure in spontaneously hypertensive rats after a period of 3 h for a dose of 50 mg/kg; format: functional, organism-based; design: dose 50 mg/kg; conditions: Artery
Procedure, shortened: (§2)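 Male Okamoto-Aoki SHR, trained, in groups of four matched for mean systolic pressure; one group per run received water vehicle. Oral dosing in water (0.1 mL per 10 g) on two consecutive mornings. After the day-2 dose, rats were restrained at 30.0 ± 1.0 °C. Systolic pressure was read by tail cuff (inflated to 300 mmHg, first pulse) at 1–4 h. % fall is versus the untreated control group, by 1-tail t test (p ≤ 0.05).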

Rattus norvegicus [3] = experiment: Antihypertensive activity as percentage fall in systolic blood pressure in spontaneously hypertensive rats after a period of 2 hr for a dose of 50 mg/kg; format: functional, organism-based; design: dose 50 mg/kg; conditions: Artery; procedure, shortened: as §2
Rattus norvegicus [4] = experiment: Antihypertensive activity as percentage fall in systolic blood pressure in spontaneously hypertensive rats after a period of 1 hr for a dose of 50 mg/kg po; format: functional, organism-based; design: dose 50 mg/kg; conditions: Artery; procedure, shortened: as §2
Rattus norvegicus [5] = experiment: Antihypertensive activity as percentage fall in systolic blood pressure in spontaneously hypertensive rats after a period of 4 hr for a dose of 50 mg/kg; format: functional, organism-based; design: dose 50 mg/kg; conditions: Artery; procedure, shortened: as §2
[6] = as §1; format: physicochemical; conditions: 1-octanol/phosphate buffer, pH 7.4; remark: listed apart in the source
Procedure, shortened: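 Octanol/buffer distribution measured at pH 7.4 in phosphate with sodium chloride. Either HPLC (0.004 M) or shake flask.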

Rattus norvegicus [7] = experiment: The antihypertensive activity as percentage fall in systolic blood pressure in spontaneously hypertensive rats after a period of 3 hr for a dose of 75 mg/kg po; NS=Not significant; format: functional, organism-based; design: dose 75 mg/kg; conditions: Artery
Procedure, shortened: (§3)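 Male Okamoto-Aoki SHR, trained, in groups of four matched for systolic pressure, with a concurrent vehicle control group. Oral dosing on two consecutive mornings, in water as solution or suspension at 0.1 mL/10 g. On day 2 rats were restrained at 30.0 ± 1.0 °C. Tail-cuff systolic pressure, four traces per rat, read at each hour. Per cent fall versus control; 1-tail t test, p ≤ 0.05.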

Rattus norvegicus [8] = experiment: The antihypertensive activity as percentage fall in systolic blood pressure in spontaneously hypertensive rats after a period of 4 hr for a dose of 75 mg/kg po; NS=Not significant; format: functional, organism-based; design: dose 75 mg/kg; conditions: Artery; procedure, shortened: as §3
Rattus norvegicus [9] = experiment: The antihypertensive activity as percentage fall in systolic blood pressure in spontaneously hypertensive rats after a period of 1 hr for a dose of 50 mg/kg po
Rattus norvegicus [10] = experiment: The antihypertensive activity as percentage fall in systolic blood pressure in spontaneously hypertensive rats after a period of 2 hr for a dose of 50 mg/kg po
Rattus norvegicus [11] = experiment: Antihypertensive activity as percentage fall in systolic blood pressure in spontaneously hypertensive rats after a period of 1 hr for a dose of 50 mg/kg po; NS=Not significant; format: functional, organism-based; design: dose 50 mg/kg; conditions: Artery; procedure, shortened: as §3

SMILES | logD [1] | Decrease in blood pressure (Rattus norvegicus [2]) | Decrease in blood pressure (Rattus norvegicus [3]) | Decrease in blood pressure (Rattus norvegicus [4]) | Decrease in blood pressure (Rattus norvegicus [5]) | logD [6] | Decrease in blood pressure (Rattus norvegicus [7]) | Decrease in blood pressure (Rattus norvegicus [8]) | Decrease in blood pressure (Rattus norvegicus [9]) [%] | Decrease in blood pressure (Rattus norvegicus [10]) [%] | Decrease in blood pressure (Rattus norvegicus [11])
COc1ccccc1OCC(O)CN1CCC2(CC1)CN(Cc1ccccc1)C(=O)O2 (stereo not given) | 2.19 | Not significant | Not significant | Not significant | Not significant | – | – | – | – | – | –
CC(C)N1CC2(CCN(CCc3c[nH]c4ccccc34)CC2)OC1=O | – | – | – | – | – | 2.4 | inactive | inactive | 22 | 9 | –
CCN1CC2(CCN(CCc3c[nH]c4ccccc34)CC2)OC1=O | – | Not significant | Not significant | – | Not significant | 1.92 | – | – | – | – | inactive
